The values that follow come from ChEMBL document CHEMBL1122854, “Novel bis[1,6-dihydro-6,6-dimethyl-1,3,5-triazine-2,4-diamines] as antitrypanosomal agents” (1985).

Common to all, as to assay type: functional
Holding throughout (conditions): route subcutaneous

For test [1], the system named is Trypanosoma brucei rhodesiense. The test can be described thus: Antitrypanosomal activity against Trypanosoma rhodesiense infections in mice, 106 mg/kg administered subcutaneously. An outline of the steps:
(§1)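 Six-week-old IUR/HA Swiss mice (30-32 g), 5 per dose, infected ip with 0.5 mL of a 1:50 000 dilution of heparinized heart blood from donor mice infected 3 days before (Wellcome CT strain). Single sc dose in peanut oil about 2 h post-inoculation. Deaths before day 4 counted toxic. ΔMST versus untreated controls; survivors at 30 days counted cured.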

The test system of test [2] is Trypanosoma brucei rhodesiense. The test can be described thus: Anti-trypanosomal activity against Trypanosoma rhodesiense infections in mice, 26 mg/kg administered subcutaneously. An outline of the steps:
as §1

Test [3] deals with Trypanosoma brucei rhodesiense. The test can be described thus: Antitrypanosomal activity was evaluated against Trypanosoma rhodesiense infections in mice, at dose 424 mg/kg, administered subcutaneously. An outline of the steps: as §1
Test [4] relates to Trypanosoma brucei rhodesiense. The test can be described thus: Antitrypanosomal activity against Trypanosoma rhodesiense infections in mice, 424 mg/kg administered subcutaneously. An outline of the steps: (§2)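 IUR/HA Swiss mice (six weeks old, 30-32 g) infected i.p. with Wellcome CT strain T. rhodesiense. A single subcutaneous dose in peanut oil was given about 2 h after inoculation, with five mice per dose level. Positive control was stilbamidine or 2-hydroxystilbamidine isethionate at 40 mg/kg. Deaths before day 4 were scored toxic, and 30-day survivors cured.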

Test [5] deals with Trypanosoma brucei rhodesiense. The test can be described thus: Antitrypanosomal activity was evaluated against Trypanosoma rhodesiense infections in mice, at dose 106 mg/kg, administered subcutaneously. An outline of the steps:
as §2

Test [6] deals with Trypanosoma brucei rhodesiense. The test can be described thus: Antitrypanosomal activity was evaluated against Trypanosoma rhodesiense infections in mice, at dose 26 mg/kg, administered subcutaneously;Toxic. An outline of the steps: as §2
Test [7] relates to Trypanosoma brucei rhodesiense. The test can be described thus: Antitrypanosomal activity against Trypanosoma rhodesiense infections in mice, 3.3 mg/kg administered subcutaneously. An outline of the steps: as §1
Test [8] deals with Trypanosoma brucei rhodesiense. The test can be described thus: Antitrypanosomal activity against Trypanosoma rhodesiense infections in mice, 6.6 mg/kg administered subcutaneously. An outline of the steps: as §1
Test [9] concerns Trypanosoma brucei rhodesiense. The test can be described thus: Antitrypanosomal activity was evaluated against Trypanosoma rhodesiense infections in mice, at dose 1.6 mg/kg, administered subcutaneously. An outline of the steps:
as §1

Test [10] deals with Trypanosoma brucei rhodesiense. The test can be described thus: Antitrypanosomal activity was evaluated against Trypanosoma rhodesiense infections in mice, at dose 212 mg/kg, administered subcutaneously. An outline of the steps: as §1
Test [11] concerns Trypanosoma brucei rhodesiense. The test can be described thus: Antitrypanosomal activity was evaluated against Trypanosoma rhodesiense infections in mice, at dose 53 mg/kg, administered subcutaneously. An outline of the steps: as §1

Regarding `Cl.Cl.NC1=NC2(CCCCC2)NC(Nc2ccc(CCc3ccc(NC4=NC5(CCCCC5)NC(N)=N4)cc3)cc2)=N1`, the “Delta MST” value in test [1], in test [2] and in test [3] was 0.2 days each time.

For `Cl.Cl.NC1=NC(C2CCC3(CC2)N=C(N)N=C(N)N3c2ccc(Cl)cc2)N(c2ccc(Cl)cc2)C(N)=N1` (stereo not drawn), the results for the Toxic in test [4] and in test [5] were 5 and 4, respectively. The “Delta MST” value in test [2] amounted to 1 days.

Take `CC1(C)N=C(N)N=C(N)N1c1ccc(Sc2ccc(N3C(N)=NC(N)=NC3(C)C)cc2)cc1.Cl.Cl`: the Toxic in test [6] came out at 1; in [4], 5; in test [5], 5. Further, the “Delta MST” value is 2.7 days in [2], 0.6 days in [7] and 0.6 days in test [8].

For `CC1(C)N=C(N)N=C(N)N1c1ccc(OCCCCCCCCCCOc2ccc(N3C(N)=NC(N)=NC3(C)C)cc2)cc1.Cl.Cl`, the “Delta MST” value in test [1] is 0.1 days; in [2], -0.1 days; in [3], 0.1 days.

As to `CC1(C)N=C(N)N=C(N)N1c1ccc(SSc2ccc(N3C(N)=NC(N)=NC3(C)C)cc2)cc1.Cl.Cl`, the “Delta MST” value in test [1] is 0.1 days; in test [2], 0.1 days; in [3] it was 0.5 days.

Take `CC1(C)N=C(N)N=C(N)N1c1cc(C(=O)O)cc(N2C(N)=NC(N)=NC2(C)C)c1.Cl.Cl`: the “Delta MST” value in test [1] was 0.1 days; in test [2] it was -0.1 days; in [3], -0.1 days.

Turning to `CC1(C)N=C(N)N=C(N)N1c1ccc(OCCOc2ccc(N3C(N)=NC(N)=NC3(C)C)cc2)cc1.Cl.Cl`, the Toxic in test [6] came out at 4; in test [4] it was 5; in test [5], 5. Further, the “Delta MST” value in test [9] was found to be 2.8 days; in test [2], 8.9 days; in test [7], 1 days; in test [8] it was 2.6 days.

With `CC1(C)N=C(N)N=C(N)N1c1ccc2oc3ccc(N4C(N)=NC(N)=NC4(C)C)cc3c2c1.Cl.Cl`, the Toxic in [4] and in test [5] was 5 throughout. In addition, the figures for the “Delta MST” value in test [9], in test [2] and in test [8] were 0.2 days, -0.2 days and -0.2 days, respectively.

`CC1(C)N=C(N)N=C(N)N1c1ccc(Cc2ccc(N3C(N)=NC(N)=NC3(C)C)cc2[N+](=O)[O-])c([N+](=O)[O-])c1.Cl.Cl`: the Toxic in test [4] and in [5] was 5 in each case. The “Delta MST” value in test [2] worked out at 0.6 days.

Turning to `CC1(C)N=C(N)N=C(N)N1c1ccc(N2C(N)=NC(N)=NC2(C)C)cc1.Cl.Cl`, in test [4], the Toxic turned out to be 3. In addition, the “Delta MST” value in [9] was 0.1 days; in [1], 0.2 days; in test [2] it was 0 days; in test [7], -0.1 days; in test [3], 1 days; in [8], 0.1 days.

For `CC1(C)N=C(N)NC(Nc2ccc(NC3=NC(C)(C)N=C(N)N3)cc2)=N1.Cl.Cl`, the Toxic in test [4] is given as 5; in test [5], 4. For the same molecule, the “Delta MST” value turned out to be 1.9 days in [1] and 1.3 days in test [2].

Regarding `Cc1cc(S(=O)(=O)c2ccc(N3C(N)=NC(N)=NC3(C)C)cc2)ccc1N1C(N)=NC(N)=NC1(C)C.Cl.Cl`, the Toxic in [6] was found to be 4; in test [4], 5; in test [5] it was 5. Further, the “Delta MST” value in [2] was found to be 0.7 days; in test [7], 0.2 days; in test [8], 0.4 days.

Take `CC1(C)N=C(N)N=C(N)N1c1ccc(OCCCCCCCCCCCCOc2ccc(N3C(N)=NC(N)=NC3(C)C)cc2)cc1.Cl.Cl`: the “Delta MST” value came out at 0.8 days in [1]; 0.8 days in test [10]; 0.2 days in [2]; 0.8 days in test [3]; 0.4 days in test [11].
